Data: ChEMBL document CHEMBL1122187, “Synthesis and antiviral activity of certain carbamoylpyrrolopyrimidine and pyrazolopyrimidine nucleosides” (1982)

Columns and labels:
Vero [1] = assay: In vitro antiviral activity against parainfluenza type 3(para 3) virus was determined in african green monkey kidney (vero,V) expressed as virus rating. Toxic level(1000 ug/mL); type: functional, Chlorocebus sabaeus
Outline: (§1)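 Cell monolayers (18 h) infected with 320 TCID50 of virus. Compound was added within 15–30 min at half-log dilutions from 1000 to 1 μg/mL. After 72 h at 37 °C in 5% CO2, CPE was scored 0–4 by microscopy. VR = sum of (virus control − treated) scores, halved at partially toxic levels, divided by 10 × test cups per drug level.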

Vero [2] = assay: In vitro antiviral activity against vaccinia(VV) virus was determined in african green monkey kidney (vero,V) expressed as virus rating. Toxic level(1000 ug/mL); type: functional, Chlorocebus sabaeus; outline: as §1
Vero [3] = assay: In vitro antiviral activity against herpes simplex type 1 (HSV-1) virus was determined in african green monkey kidney (vero,V) expressed as virus rating. Toxic level(1000 ug/mL); type: functional, Chlorocebus sabaeus; outline: as §1
Vero [4] = assay: In vitro antiviral activity against herpes simplex type 1 (HSV-1) virus was determined in african green monkey kidney (vero,V) expressed as virus rating. Toxic level(>1000 ug/mL); type: functional, Chlorocebus sabaeus; outline: as §1
HEp-2 [5] = assay: In vitro antiviral activity against parainfluenza type-3 (para 3) virus was determined in human laryngeal epithelioma (HEp-2,H)expressed as virus rating. Toxic level(320 ug/mL); type: functional; outline: as §1
HEp-2 [6] = assay: In vitro antiviral activity against vaccinia(VV) virus was determined in human laryngeal epithelioma (HEp-2,H)expressed as virus rating. Toxic level (320 ug/mL); type: functional; outline: as §1
Vero [7] = assay: In vitro antiviral activity against vaccinia(VV) virus was determined in african green monkey kidney (vero,V) expressed as virus rating. Toxic level(>1000 ug/mL); type: functional, Chlorocebus sabaeus; outline: as §1
Vero [8] = assay: In vitro antiviral activity against parainfluenza type 3(para 3) virus was determined in african green monkey kidney (vero,V) expressed as virus rating. Toxic level(>1000 ug/mL); type: functional, Chlorocebus sabaeus; outline: as §1
HEp-2 [9] = assay: In vitro antiviral activity against herpes simplex type 1 (HSV-1) virus was determined in human laryngeal epithelioma (HEp-2,H)expressed as virus rating. Toxic level(320 ug/mL); type: functional; outline: as §1
Vero [10] = assay: In vitro antiviral activity against vaccinia(VV) virus was determined in african green monkey kidney (vero,V) expressed as virus rating.; type: functional, Chlorocebus sabaeus; outline: as §1
Vero [11] = assay: In vitro antiviral activity against parainfluenza type 3(para 3) virus was determined in african green monkey kidney (vero,V) expressed as virus rating.; type: functional, Chlorocebus sabaeus; outline: as §1
Vero [12] = assay: Percentage plaque reduction was determined against Sandfly fever (SF) virus in african green monkey kidney (vero,V) at a conc of <25 ug/mL. Toxic level(>1000 ug/mL); type: functional, Chlorocebus sabaeus
Outline: (§2)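 Infected Vero 24-well monolayers: virus adsorbed 1 h at 37 °C, then overlaid with agar holding dilutions of compound and incubated again at 37 °C with CO₂. Plaques were stained with crystal violet and counted. Inhibition was scored as % plaque reduction bands (10-30%, 31-60%, 61-90%), each tied to a drug concentration range.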

Vero [13] = assay: 0 Percentage plaque reduction was determined against rift valley fever(RVF) virus in african green monkey kidney (vero,V) at a conc of 250-500 ug/mL. Toxic level(>1000 ug/mL); type: functional, Chlorocebus sabaeus
Vero [14] = assay: Percentage plaque reduction was determined against rift valley fever(RVF) virus in african green monkey kidney (vero,V) at a conc of <25 ug/mL. Toxic level(>1000 ug/mL); type: functional, Chlorocebus sabaeus
Vero [15] = assay: Percentage plaque reduction was determined against yellow fever(YF) virus in african green monkey kidney Toxic level(>1000 ug/mL); type: functional, Chlorocebus sabaeus
Vero [16] = assay: Percentage plaque reduction was determined against venezuelan equine encephalitis (VEE) virus in african green monkey kidney (vero,V) at a conc of 100-250 ug/mL. Toxic level(>1000 ug/mL); type: functional, Chlorocebus sabaeus
Vero [17] = assay: Percentage plaque reduction was determined against rift valley fever(RVF) virus in african green monkey kidney (vero,V) at a conc of 100-250 ug/mL. Toxic level(>1000 ug/mL); type: functional, Chlorocebus sabaeus
Vero [18] = assay: Percentage plaque reduction was determined against Sandfly fever (SF) virus in african green monkey kidney (vero,V) at a conc of 25-100 ug/mL. Toxic level(>1000 ug/mL); type: functional, Chlorocebus sabaeus
Vero [19] = assay: Percentage plaque reduction was determined against Sandfly fever (SF) virus in african green monkey kidney (vero,V) at a conc of 250-500 ug/mL. Toxic level(>1000 ug/mL); type: functional, Chlorocebus sabaeus
Vero [20] = assay: Percentage plaque reduction was determined against Sandfly fever (SF) virus in african green monkey kidney (vero,V) at a conc of 100-250 ug/mL. Toxic level(>1000 ug/mL); type: functional, Chlorocebus sabaeus
Vero [21] = assay: Percentage plaque reduction was determined against venezuelan equine encephalitis (VEE) virus in african green monkey kidney (vero,V) at a conc of 25-100 ug/mL. Toxic level(>1000 ug/mL); type: functional, Chlorocebus sabaeus
Vero [22] = assay: Percentage plaque reduction was determined against rift valley fever(RVF) virus in african green monkey kidney (vero,V) at a conc of 25-100 ug/mL. Toxic level(>1000 ug/mL); type: functional, Chlorocebus sabaeus
Vero [23] = assay: Percentage plaque reduction was determined against venezuelan equine encephalitis (VEE) virus in african green monkey kidney (vero,V) at a conc of 250-500 ug/mL. Toxic level(>1000 ug/mL); type: functional, Chlorocebus sabaeus
Vero [24] = assay: Percentage plaque reduction was determined against pichinde(PICH) virus in african green monkey kidney (vero,V). Toxic level(>1000 ug/mL); 31-60; type: functional, Chlorocebus sabaeus; outline: as §2
Vero [25] = assay: Percentage plaque reduction was determined against venezuelan equine encephalitis (VEE) virus in african green monkey kidney (vero,V) at a conc of <25 ug/mL./Toxic level(>1000 ug/mL); type: functional, Chlorocebus sabaeus
Vero [26] = assay: Percentage plaque reduction was determined against Sandfly fever (SF) virus in african green monkey kidney (vero,V) at a conc of 25-100 ug/mL. Toxic level(>1000 ug/mL); 61-90; type: functional, Chlorocebus sabaeus
Vero [27] = assay: Percentage plaque reduction was determined against rift valley fever(RVF) virus in african green monkey kidney (vero,V) at a conc of 100-250 ug/mL. Toxic level(>1000 ug/mL); 31-60; type: functional, Chlorocebus sabaeus
Vero [28] = assay: Percentage plaque reduction was determined against pichinde(PICH) virus in african green monkey kidney (vero,V). Toxic level(>1000 ug/mL); 61-90; type: functional, Chlorocebus sabaeus; outline: as §2
HEp-2 [29] = assay: In vitro antiviral activity against vaccinia(VV) virus was determined in human laryngeal epithelioma (HEp-2,H)expressed as virus rating. Toxic level(>1000 ug/mL); type: functional; outline: as §1
HEp-2 [30] = assay: In vitro antiviral activity against parainfluenza type 3 (para 3) type 1 (HSV-1) virus was determined in human laryngeal epithelioma (HEp-2,H)expressed as virus rating. Toxic level(>1000 ug/mL); type: functional; outline: as §1
Vero [31] = assay: Percentage plaque reduction was determined against venezuelan equine encephalitis (VEE) virus in african green monkey kidney (vero,V) at a conc of 250-500 ug/mL. Toxic level(>1000 ug/mL); 10-30; type: functional, Chlorocebus sabaeus
Vero [32] = assay: Percentage plaque reduction was determined against yellow fever(YF) virus in african green monkey kidney (vero,V).Toxic level(>1000 ug/mL); 61-90; type: functional, Chlorocebus sabaeus
HEp-2 [33] = assay: In vitro antiviral activity against herpes simplex type 1 (HSV-1) virus was determined in human laryngeal epithelioma (HEp-2,H)expressed as virus rating. Toxic level(>1000 ug/mL); type: functional; outline: as §1
Vero [34] = assay: In vitro antiviral activity against parainfluenza type 3(para 3) virus was determined in african green monkey kidney (vero,V) expressed as virus rating. Toxic level(320 ug/mL); type: functional, Chlorocebus sabaeus; outline: as §1
Vero [35] = assay: In vitro antiviral activity against herpes simplex type 1 (HSV-1) virus was determined in african green monkey kidney (vero,V) expressed as virus rating. Toxic level(320 ug/mL); type: functional, Chlorocebus sabaeus; outline: as §1
Vero [36] = assay: In vitro antiviral activity against vaccinia(VV) virus was determined in african green monkey kidney (vero,V) expressed as virus rating. Toxic level(320 ug/mL); type: functional, Chlorocebus sabaeus; outline: as §1

## OC[C@H]1O[C@@H](n2cnc3c(S)ncnc32)[C@H](O)[C@@H]1O [THIOINOSINE]
Vero [1]
  Virus rating: 1.2
Vero [2]
  Virus rating: 1.1
Vero [3]
  Virus rating: 0.8

## OC[C@H]1O[C@@H](n2cnc3c(Cl)ncnc32)[C@H](O)[C@@H]1O
Vero [1]
  Virus rating: 0.4
Vero [2]
  Virus rating: 1.8
Vero [3]
  Virus rating: 0.4

## NC(=O)c1ncnc2c1ncn2C1O[C@H](CO)[C@@H](O)[C@H]1O (some centres undefined)
Vero [4]
  Virus rating: 0.6
HEp-2 [5]
  Virus rating: 1.4
HEp-2 [6]
  Virus rating: 1.1
Vero [7]
  Virus rating: 1.5
Vero [8]
  Virus rating: 0
HEp-2 [9]
  Virus rating: 0.6

## CSc1ncnc2c1cnn2C1O[C@H](CO)[C@@H](O)[C@H]1O (some centres undefined)
Vero [10]
  Virus rating: 0.2
Vero [4]
  Virus rating: 0.2
Vero [11]
  Virus rating: 1

## O=C1N=CN=C2C1C=NN2C1O[C@H](CO)[C@@H](O)[C@H]1O (some centres undefined)
Vero [12]
  Plaque reduction: 0%
Vero [13]
  Plaque reduction: 0%
Vero [14]
  Plaque reduction: 0%
Vero [15]
  Plaque reduction: 0%
Vero [4]
  Virus rating: 0
Vero [16]
  Plaque reduction: 0%
Vero [17]
  Plaque reduction: 0%
Vero [18]
  Plaque reduction: 0%
Vero [19]
  Plaque reduction: 0%
Vero [20]
  Plaque reduction: 0%
Vero [21]
  Plaque reduction: 0%
Vero [22]
  Plaque reduction: 0%
Vero [23]
  Plaque reduction: 0%
Vero [24]
  Plaque reduction: 31%
Vero [25]
  Plaque reduction: 0%

## NC(=O)c1ncn([C@@H]2O[C@H](CO)[C@@H](O)[C@H]2O)n1 [RIBAVIRIN]
Vero [26]
  Plaque reduction: 61%
Vero [4]
  Virus rating: 0.6
Vero [27]
  Plaque reduction: 31%
Vero [28]
  Plaque reduction: 61%
HEp-2 [29]
  Virus rating: 1.7
HEp-2 [30]
  Virus rating: 1.7
Vero [7]
  Virus rating: 1.2
Vero [31]
  Plaque reduction: 10%
Vero [32]
  Plaque reduction: 61%
Vero [8]
  Virus rating: 1.3
HEp-2 [33]
  Virus rating: 1.2

## OC[C@H]1O[C@@H](c2n[nH]c3c(Cl)ncnc23)[C@H](O)[C@@H]1O
Vero [34]
  Virus rating: 1.3
Vero [35]
  Virus rating: 0
Vero [36]
  Virus rating: 1
